In ChEMBL document CHEMBL5647699, “Discovery of a chemical probe for PRDM9” (Nat Commun, 2019):
Calls of active or inactive are those of the source. The calls are words filed in the database; no cut-off is given here.

Experiments:
SK-MM-2 = assay: Cytotoxicity against human SK-MM-2 cells at upto 30 uM measured for 3 to 6 days by celltiter glo assay; type: functional, cell-based; settings: time 3-6 day
[1] = target: Muscarinic acetylcholine receptor M2 (Homo sapiens) (UniProt P08172); assay: Agonist activity at muscarinic M2 receptor (unknown origin) by Glo Sensor assay; type: functional
Muscarinic acetylcholine receptor M2 (Homo sapiens), sequence (P08172 whole entry): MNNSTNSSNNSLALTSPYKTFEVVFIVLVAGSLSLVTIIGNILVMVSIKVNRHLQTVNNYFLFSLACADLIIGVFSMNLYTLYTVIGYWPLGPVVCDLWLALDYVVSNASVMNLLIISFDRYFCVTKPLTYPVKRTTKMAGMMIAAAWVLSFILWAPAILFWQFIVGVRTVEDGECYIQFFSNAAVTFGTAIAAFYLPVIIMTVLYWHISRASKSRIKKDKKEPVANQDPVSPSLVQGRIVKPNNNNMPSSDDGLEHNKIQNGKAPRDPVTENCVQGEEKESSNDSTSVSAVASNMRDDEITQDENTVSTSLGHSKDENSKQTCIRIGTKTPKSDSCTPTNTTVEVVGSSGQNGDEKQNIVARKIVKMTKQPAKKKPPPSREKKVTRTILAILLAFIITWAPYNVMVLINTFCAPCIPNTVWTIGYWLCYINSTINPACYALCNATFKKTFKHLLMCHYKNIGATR

CAL-85-1 = assay: Cytotoxicity against human CAL-85-1 cells at upto 30 uM measured for 3 to 6 days by celltiter glo assay; type: functional, cell-based; settings: time 3-6 day
HCC1143 = assay: Cytotoxicity against human HCC1143 cells at upto 30 uM measured for 3 to 6 days by celltiter glo assay; type: functional, cell-based; settings: time 3-6 day
HCC1806 = assay: Cytotoxicity against human HCC1806 cells at upto 30 uM measured for 3 to 6 days by celltiter glo assay; type: functional, cell-based; settings: time 3-6 day
RPMI-8226 = assay: Cytotoxicity against human RPMI-8226 cells at upto 30 uM measured for 3 to 6 days by celltiter glo assay; type: functional, cell-based; settings: time 3-6 day
[2] = target: Histone-lysine N-methyltransferase PRDM9 (Homo sapiens) (UniProt Q9NQV7); assay: Inhibition of PRDM9 (unknown origin) at 1 to 10 uM; settings: dose 1-10 µM
Histone-lysine N-methyltransferase PRDM9 (Homo sapiens), sequence (Q9NQV7 whole entry, the tested form may be a part): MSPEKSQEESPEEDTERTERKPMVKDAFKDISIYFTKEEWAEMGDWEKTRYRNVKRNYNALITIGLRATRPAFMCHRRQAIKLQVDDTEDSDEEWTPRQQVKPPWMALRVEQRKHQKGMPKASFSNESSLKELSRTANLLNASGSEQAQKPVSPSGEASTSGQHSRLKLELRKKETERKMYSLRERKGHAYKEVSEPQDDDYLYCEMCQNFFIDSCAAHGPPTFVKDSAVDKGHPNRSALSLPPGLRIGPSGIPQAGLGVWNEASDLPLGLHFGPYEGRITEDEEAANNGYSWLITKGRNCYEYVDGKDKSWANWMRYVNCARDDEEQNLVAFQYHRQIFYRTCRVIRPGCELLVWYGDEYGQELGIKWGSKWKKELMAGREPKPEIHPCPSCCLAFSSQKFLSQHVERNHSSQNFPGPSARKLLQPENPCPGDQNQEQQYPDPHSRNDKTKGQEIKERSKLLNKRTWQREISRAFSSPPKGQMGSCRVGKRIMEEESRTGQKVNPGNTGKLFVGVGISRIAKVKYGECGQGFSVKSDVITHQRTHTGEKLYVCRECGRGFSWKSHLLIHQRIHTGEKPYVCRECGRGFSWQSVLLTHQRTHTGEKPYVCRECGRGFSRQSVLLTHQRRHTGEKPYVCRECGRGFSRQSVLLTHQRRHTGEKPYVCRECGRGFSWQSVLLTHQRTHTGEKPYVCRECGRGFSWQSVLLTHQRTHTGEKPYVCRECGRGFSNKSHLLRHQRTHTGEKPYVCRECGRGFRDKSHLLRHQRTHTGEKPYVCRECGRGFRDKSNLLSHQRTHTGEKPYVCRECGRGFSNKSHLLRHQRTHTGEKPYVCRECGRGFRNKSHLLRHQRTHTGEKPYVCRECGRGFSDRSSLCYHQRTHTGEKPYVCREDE

[3] = target: Mu-type opioid receptor (Homo sapiens) (UniProt P35372); assay: Antagonist activity against MOR receptor (unknown origin) by Glo Sensor assay; type: functional
Mu-type opioid receptor (Homo sapiens), sequence (P35372 whole entry): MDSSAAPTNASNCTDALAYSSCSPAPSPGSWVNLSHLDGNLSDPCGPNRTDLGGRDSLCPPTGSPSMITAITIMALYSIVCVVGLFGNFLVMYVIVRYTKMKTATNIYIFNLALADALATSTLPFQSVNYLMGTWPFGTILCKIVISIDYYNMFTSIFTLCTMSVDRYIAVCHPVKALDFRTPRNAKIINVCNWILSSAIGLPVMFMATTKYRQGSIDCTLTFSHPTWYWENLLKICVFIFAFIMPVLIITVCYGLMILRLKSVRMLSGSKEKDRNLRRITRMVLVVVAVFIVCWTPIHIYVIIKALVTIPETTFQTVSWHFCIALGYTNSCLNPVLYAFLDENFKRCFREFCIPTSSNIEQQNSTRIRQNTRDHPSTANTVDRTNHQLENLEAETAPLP

[4] = target: Histone-lysine N-methyltransferase PRDM9 (Homo sapiens) (UniProt Q9NQV7); assay: Inhibition of FLAG tagged PRDM9 transfected in human MCF7 cells cotransfected with H3-GFP assessed as inhibition of trimethylation H3K4 at upto 10 uM measured after 20 hrs by Western blot analysis; type: cell-based
[5] = target: Histone-lysine N-methyltransferase PRDM9 (Homo sapiens) (UniProt Q9NQV7); assay: Inhibition of PRDM9 (unknown origin) in presence of SAH
HEK-293T [6] = assay: Cytotoxicity against HEK293T cells at 10 uM measured after 24 hrs by IncuCyte zoom live-cell imaging analysis; type: toxicity, cell-based; settings: human
Procedure, shortened: (§1)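 HEK293T cells seeded, treated next day with compound for 1 day; cell number counted by live-cell imaging after Vybrant DyeCycle Green staining; mean ± sd, n = 3.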

[7] = target: Alpha-2B adrenergic receptor (Homo sapiens) (UniProt P18089); assay: Agonist activity at adrenergic alpha 2b receptor (unknown origin) by Glo Sensor assay; type: functional
Alpha-2B adrenergic receptor (Homo sapiens), sequence (P18089 whole entry): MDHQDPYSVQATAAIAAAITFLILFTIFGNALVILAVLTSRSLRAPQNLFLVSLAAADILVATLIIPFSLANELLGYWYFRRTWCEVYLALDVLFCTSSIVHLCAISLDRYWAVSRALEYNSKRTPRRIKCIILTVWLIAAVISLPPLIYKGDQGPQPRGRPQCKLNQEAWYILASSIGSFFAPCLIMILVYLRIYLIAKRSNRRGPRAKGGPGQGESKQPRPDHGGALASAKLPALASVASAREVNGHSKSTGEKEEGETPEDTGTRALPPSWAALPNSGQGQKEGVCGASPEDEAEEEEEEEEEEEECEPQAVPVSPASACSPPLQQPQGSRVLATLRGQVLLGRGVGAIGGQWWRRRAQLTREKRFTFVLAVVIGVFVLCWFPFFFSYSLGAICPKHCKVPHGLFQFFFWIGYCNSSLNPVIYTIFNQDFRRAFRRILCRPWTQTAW

[8] = target: Mu-type opioid receptor (Homo sapiens) (UniProt P35372); assay: Agonist activity at MOR receptor (unknown origin) by Glo Sensor assay; type: functional
Spermatocyte [9] = assay: Induction of meiotic defect in wild type mouse spermatocyte assessed as non homologous synapsis by SYCP1/SYCP3 staining based immunofluorescence assay; type: functional, cell-based
[10] = target: Histone-lysine N-methyltransferase PRDM7 (Homo sapiens) (UniProt Q9NQW5); assay: Binding affinity to PRDM7 (unknown origin) assessed as thermal stability by measuring change in melting temperature at 250 uM by SYPRO orange dye based differential scanning fluorimetry
Histone-lysine N-methyltransferase PRDM7 (Homo sapiens), sequence (Q9NQW5 whole entry): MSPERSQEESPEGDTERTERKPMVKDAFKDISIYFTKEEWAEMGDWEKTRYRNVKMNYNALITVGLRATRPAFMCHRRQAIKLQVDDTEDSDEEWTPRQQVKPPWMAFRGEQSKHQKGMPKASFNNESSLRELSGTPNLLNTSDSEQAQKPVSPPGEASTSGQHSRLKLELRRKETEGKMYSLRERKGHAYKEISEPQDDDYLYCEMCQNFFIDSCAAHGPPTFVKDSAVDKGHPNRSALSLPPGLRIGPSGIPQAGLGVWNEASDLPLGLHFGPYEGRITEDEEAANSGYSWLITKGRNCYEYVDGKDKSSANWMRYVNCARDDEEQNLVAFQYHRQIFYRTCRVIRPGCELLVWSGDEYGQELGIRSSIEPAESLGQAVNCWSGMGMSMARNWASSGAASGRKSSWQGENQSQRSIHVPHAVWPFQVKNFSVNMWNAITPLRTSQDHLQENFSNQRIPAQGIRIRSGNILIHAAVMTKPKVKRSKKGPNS
Procedure, shortened: (§2)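 DSF with 250 μM compound; proteins at 0.02 mg mL⁻¹ final in 0.1 M HEPES pH 7.5, 150 mM NaCl with 2 mM SAM; ΔTm (Tm ligand − Tm apo) above 2 °C taken as binding.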

MCF7 = assay: Cytotoxicity against human MCF7 cells assessed as reduction in cell viability at 10 uM measured on day 5 by IncuCyte zoom live-cell imaging analysis; type: functional, cell-based; settings: time 5.0 day
Procedure, shortened: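 MCF7 cells seeded, treated next day with 10 μM compound in a 5-day proliferation assay; cell number counted by live-cell imaging after Vybrant DyeCycle Green staining.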

[11] = target: Histone-lysine N-methyltransferase PRDM9 (Homo sapiens) (UniProt Q9NQV7); assay: Binding affinity to PRDM9 (unknown origin) (195 to 415 residues) at 20 uM measured at 60 to 120 secs in presence of SAH by surface plasmon resonance assay; settings: time 60-120 sec
[12] = target: Alpha-2B adrenergic receptor (Homo sapiens) (UniProt P18089); assay: Antagonist activity against adrenergic alpha 2b receptor (unknown origin) by Glo Sensor assay; type: functional
MDA-MB-436 = assay: Cytotoxicity against human MDA-MB-436 cells at upto 30 uM measured for 3 to 6 days by celltiter glo assay; type: functional, cell-based; settings: time 3-6 day
HEK-293T [13] = assay: Cytotoxicity against HEK293T cells at 10 uM measured after 4 days by IncuCyte zoom live-cell imaging analysis; type: toxicity, cell-based; settings: human, 96 h, time 4 day
HEK-293T [14] = assay: Cytotoxicity against HEK293T cells at 3 uM measured after 24 hrs by IncuCyte zoom live-cell imaging analysis; type: toxicity, cell-based; settings: human; procedure, shortened: as §1
[15] = target: Histamine H3 receptor (Homo sapiens) (UniProt Q9Y5N1); assay: Agonist activity at Histamine H3 (unknown origin) by Glo Sensor assay; type: functional
Histamine H3 receptor (Homo sapiens), sequence (Q9Y5N1 whole entry): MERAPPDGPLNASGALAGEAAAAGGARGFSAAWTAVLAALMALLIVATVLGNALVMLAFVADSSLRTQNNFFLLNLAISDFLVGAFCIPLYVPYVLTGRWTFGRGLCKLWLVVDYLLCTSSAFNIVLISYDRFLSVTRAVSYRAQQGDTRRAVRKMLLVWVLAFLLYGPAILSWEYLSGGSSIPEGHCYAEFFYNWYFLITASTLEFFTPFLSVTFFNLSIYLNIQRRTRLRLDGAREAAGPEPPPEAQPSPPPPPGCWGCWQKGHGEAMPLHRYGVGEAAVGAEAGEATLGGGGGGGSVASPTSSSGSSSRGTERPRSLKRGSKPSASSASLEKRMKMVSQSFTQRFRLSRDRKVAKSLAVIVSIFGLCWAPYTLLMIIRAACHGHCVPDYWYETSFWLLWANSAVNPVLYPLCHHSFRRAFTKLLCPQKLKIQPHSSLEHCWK

[16] = tested on: Histone-lysine N-methyltransferase PRDM9 (Homo sapiens), Q9NQV7 [UNDEFINED MUTATION]; assay: Inhibition of PRDM9 mutant (unknown origin) expressed in […] cells assessed as reduction in H3k4me3 expression at TSS region of endogenous chromatin at 2.5 to 10 uM measured after 48 hrs by ChIP qPCR analysis; type: cell-based; settings: HEK293T, dose 2.5-10 µM
Histone-lysine N-methyltransferase PRDM9 (Homo sapiens), Q9NQV7 [UNDEFINED MUTATION], sequence (Q9NQV7 whole entry, looked up, change not shown): as the sequence (Q9NQV7 whole entry, the tested form may be a part) above
Procedure, shortened: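 HEK293T cells transfected with empty vector, wild-type or catalytically dead PRDM9 and treated with 0.1% DMSO or compound for 48 h; formaldehyde fixed, sonicated chromatin (50 μg) immunoprecipitated with anti-H3K4me3 or anti-H3; qPCR at PRDM9-bound and control loci; mean ± s.d. of technical replicates, representative of two experiments.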

[17] = target: Histone-lysine N-methyltransferase PRDM9 (Homo sapiens) (UniProt Q9NQV7); assay: Inhibition of FLAG tagged PRDM9 transfected in HEK293T cells assessed as reduction in trimethylation of endogenous H3K4 measured after 20 hrs by Western blot analysis; type: cell-based; settings: dose <= 10.0 µM
[18] = target: Histone-lysine N-methyltransferase PRDM9 (Homo sapiens) (UniProt Q9NQV7); assay: Inhibition of FLAG tagged PRDM9 transfected in HEK293T cells assessed as reduction in trimethylation of ectopic H3K4 measured after 20 hrs by Western blot analysis; type: cell-based; settings: dose <= 10.0 µM
[19] = target: Muscarinic acetylcholine receptor M2 (Homo sapiens) (UniProt P08172); assay: Antagonist activity against muscarinic M2 receptor (unknown origin) by Glo Sensor assay; type: functional
[20] = target: Histone-lysine N-methyltransferase PRDM9 (Homo sapiens) (UniProt Q9NQV7); assay: Binding affinity to PRDM9 (unknown origin) assessed as thermal stability by measuring change in melting temperature at 250 uM by SYPRO orange dye based differential scanning fluorimetry; procedure, shortened: as §2
Spermatocyte [21] = assay: Induction of meiotic defect in wild type mouse spermatocyte assessed as effect on paring of chromosomal homolog by SYCP1/SYCP3 staining based immunofluorescence assay; type: functional, cell-based
HEK-293T [22] = assay: Cytotoxicity against HEK293T cells at 3 uM measured after 4 days by IncuCyte zoom live-cell imaging analysis; type: toxicity, cell-based; settings: human, 96 h, time 4 day

What does the source list for `COc1cc(OC)cc(-c2noc(N3CCN(C)C4(CCN(c5ccnc(C)c5)CC4)C3)n2)c1`?
Activity (SK-MM-2): inactive; Activity [1]: inactive; Activity (CAL-85-1): inactive; Activity (HCC1143): inactive; Activity (HCC1806): inactive; Activity (RPMI-8226): inactive; inhibition [2]: Active; Activity [3]: inactive; inhibition [4]: Active; inhibition [5]: inactive; Activity (HEK-293T [6]): Toxic; Activity [7]: inactive; Activity [8]: inactive; Activity (Spermatocyte [9]): Active; ΔTm [10]: > 2 °C; Activity (MCF7): inactive; Activity [11]: inactive; Activity [12]: inactive; Activity (MDA-MB-436): inactive; Activity (HEK-293T [13]): Toxic; Activity (HEK-293T [14]): Non-Toxic; Activity [15]: inactive; inhibition [16]: inactive; inhibition [17]: Dose-Dependent Effect; inhibition [18]: Dose-Dependent Effect; Activity [19]: inactive; ΔTm [20]: > 2 °C; Activity (Spermatocyte [21]): Active; Activity (HEK-293T [22]): Non-Toxic
